Measured values from the M2OR odorant receptor database.

Experiments:
Conditions in all cases: stereoisomer not certain
OR51B5 (Homo sapiens) = target: T1, OR51B5 (Homo sapiens) (UniProt Q9H339)
T1 sequence (whole entry): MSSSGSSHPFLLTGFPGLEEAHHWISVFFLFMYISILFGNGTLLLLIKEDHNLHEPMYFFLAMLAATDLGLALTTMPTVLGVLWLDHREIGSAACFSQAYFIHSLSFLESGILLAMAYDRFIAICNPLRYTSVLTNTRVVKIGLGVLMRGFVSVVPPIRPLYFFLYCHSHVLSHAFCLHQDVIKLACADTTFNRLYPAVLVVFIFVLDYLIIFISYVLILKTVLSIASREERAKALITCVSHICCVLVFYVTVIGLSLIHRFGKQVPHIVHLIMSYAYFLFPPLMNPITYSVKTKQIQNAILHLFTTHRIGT
In short: (§1)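 Each receptor–molecule pair is labelled responsive or non-responsive (inactive) according to whether the original authors judged the measured signal statistically different from baseline. The data were taken from the main text and supplementary material of published papers and checked for typos and inconsistencies. Assay methods differed by source, with transient luciferase assays in mammalian cell lines being common.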

OR51A4 (Homo sapiens) = OR51A4 (Homo sapiens) (UniProt Q8NGJ6)
Sequence of OR51A4 (Homo sapiens) (Q8NGJ6 whole entry): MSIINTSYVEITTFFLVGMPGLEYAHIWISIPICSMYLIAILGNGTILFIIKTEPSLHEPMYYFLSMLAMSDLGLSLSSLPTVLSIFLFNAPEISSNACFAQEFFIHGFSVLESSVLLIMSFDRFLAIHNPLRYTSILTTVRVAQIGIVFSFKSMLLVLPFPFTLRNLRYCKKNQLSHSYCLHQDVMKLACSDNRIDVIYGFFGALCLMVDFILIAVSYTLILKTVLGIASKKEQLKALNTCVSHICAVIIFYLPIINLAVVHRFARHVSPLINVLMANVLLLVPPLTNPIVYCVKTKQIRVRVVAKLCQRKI
In short: as §1

OR51A7 (Homo sapiens) = OR51A7 (Homo sapiens) (UniProt Q8NH64)
Sequence of OR51A7 (Homo sapiens) (Q8NH64 whole entry): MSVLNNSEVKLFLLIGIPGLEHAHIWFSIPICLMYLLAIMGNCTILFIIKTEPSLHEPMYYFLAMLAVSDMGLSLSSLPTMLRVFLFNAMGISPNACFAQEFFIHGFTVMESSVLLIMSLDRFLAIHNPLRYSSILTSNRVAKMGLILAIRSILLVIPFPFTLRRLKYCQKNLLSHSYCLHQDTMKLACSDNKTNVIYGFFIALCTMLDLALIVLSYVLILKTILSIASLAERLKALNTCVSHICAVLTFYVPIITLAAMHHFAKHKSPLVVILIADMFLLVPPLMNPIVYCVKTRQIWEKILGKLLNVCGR
In short: as §1

OR51B2 (Homo sapiens) = OR51B2 (Homo sapiens) (UniProt Q9Y5P1)
Sequence of OR51B2 (Homo sapiens) (Q9Y5P1 whole entry): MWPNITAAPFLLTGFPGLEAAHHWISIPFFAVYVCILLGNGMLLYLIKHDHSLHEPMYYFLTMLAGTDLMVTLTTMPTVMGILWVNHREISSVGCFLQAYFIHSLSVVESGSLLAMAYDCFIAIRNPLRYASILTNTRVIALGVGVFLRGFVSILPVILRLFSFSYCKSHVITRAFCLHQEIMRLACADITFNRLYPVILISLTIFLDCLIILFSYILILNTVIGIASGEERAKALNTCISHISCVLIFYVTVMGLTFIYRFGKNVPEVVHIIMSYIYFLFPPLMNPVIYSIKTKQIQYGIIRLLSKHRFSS
In short: as §1

OR51B4 (Homo sapiens) = OR51B4 (Homo sapiens) (UniProt Q9Y5P0)
Sequence of OR51B4 (Homo sapiens) (Q9Y5P0 whole entry): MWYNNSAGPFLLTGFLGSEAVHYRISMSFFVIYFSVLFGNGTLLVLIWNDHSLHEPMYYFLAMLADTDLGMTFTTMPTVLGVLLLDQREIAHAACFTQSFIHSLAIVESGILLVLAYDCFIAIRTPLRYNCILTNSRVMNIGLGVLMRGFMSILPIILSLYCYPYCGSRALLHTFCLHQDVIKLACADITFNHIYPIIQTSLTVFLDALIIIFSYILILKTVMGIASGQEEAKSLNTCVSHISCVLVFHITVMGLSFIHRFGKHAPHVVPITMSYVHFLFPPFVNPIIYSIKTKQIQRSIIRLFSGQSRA
In short: as §1

OR51B6 (Homo sapiens) = OR51B6 (Homo sapiens) (UniProt Q9H340)
Sequence of OR51B6 (Homo sapiens) (Q9H340 whole entry): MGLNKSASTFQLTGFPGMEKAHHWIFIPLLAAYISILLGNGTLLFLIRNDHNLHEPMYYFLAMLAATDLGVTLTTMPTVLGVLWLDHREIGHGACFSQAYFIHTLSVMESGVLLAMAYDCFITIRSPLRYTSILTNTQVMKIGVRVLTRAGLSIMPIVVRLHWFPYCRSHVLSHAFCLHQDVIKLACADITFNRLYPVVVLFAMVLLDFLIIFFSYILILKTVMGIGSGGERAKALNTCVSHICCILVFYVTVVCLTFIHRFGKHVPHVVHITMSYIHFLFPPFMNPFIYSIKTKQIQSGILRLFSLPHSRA
In short: as §1

OR51D1 (Homo sapiens) = OR51D1 (Homo sapiens) (UniProt Q8NGF3)
Sequence of OR51D1 (Homo sapiens) (Q8NGF3 whole entry): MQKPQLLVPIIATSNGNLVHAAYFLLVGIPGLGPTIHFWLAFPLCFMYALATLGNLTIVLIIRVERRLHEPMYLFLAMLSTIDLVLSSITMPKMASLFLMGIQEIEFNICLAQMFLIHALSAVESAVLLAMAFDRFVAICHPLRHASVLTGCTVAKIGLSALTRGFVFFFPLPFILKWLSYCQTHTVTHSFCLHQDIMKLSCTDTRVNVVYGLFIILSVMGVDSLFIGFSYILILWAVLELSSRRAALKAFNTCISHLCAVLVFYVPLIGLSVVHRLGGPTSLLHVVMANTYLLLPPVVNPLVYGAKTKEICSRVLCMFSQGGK
In short: as §1

OR51E1 (Homo sapiens) [1] = target: OR51E1 (Homo sapiens) (UniProt Q8TCB6)
In short: as §1

OR51E1 (Homo sapiens) [2] = target: T2, OR51E1 (Homo sapiens) (UniProt Q8TCB6); remark: listed apart in the source
T2 sequence (whole entry): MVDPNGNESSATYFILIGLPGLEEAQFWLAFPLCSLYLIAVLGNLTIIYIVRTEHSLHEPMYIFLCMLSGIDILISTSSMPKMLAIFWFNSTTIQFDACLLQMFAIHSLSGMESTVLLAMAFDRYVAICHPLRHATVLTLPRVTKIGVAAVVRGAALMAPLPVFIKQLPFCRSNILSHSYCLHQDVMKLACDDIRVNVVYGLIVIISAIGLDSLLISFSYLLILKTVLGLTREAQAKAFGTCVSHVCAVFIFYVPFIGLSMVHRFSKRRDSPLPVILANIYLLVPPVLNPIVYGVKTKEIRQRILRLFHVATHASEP
In short: as §1

OR51E2 (Homo sapiens) = target: T3, OR51E2 (Homo sapiens) (UniProt Q9H255)
T3 sequence (whole entry): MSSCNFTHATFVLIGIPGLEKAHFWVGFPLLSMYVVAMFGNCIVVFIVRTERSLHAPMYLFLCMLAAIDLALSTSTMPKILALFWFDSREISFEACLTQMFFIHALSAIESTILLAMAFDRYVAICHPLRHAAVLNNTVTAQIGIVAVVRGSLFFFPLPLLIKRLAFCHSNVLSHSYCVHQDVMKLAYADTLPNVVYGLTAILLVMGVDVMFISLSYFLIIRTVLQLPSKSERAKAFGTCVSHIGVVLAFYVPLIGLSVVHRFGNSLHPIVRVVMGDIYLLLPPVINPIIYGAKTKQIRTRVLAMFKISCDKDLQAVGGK
In short: as §1

OR51F2 (Homo sapiens) = OR51F2 (Homo sapiens) (UniProt Q8NH61)
Sequence of OR51F2 (Homo sapiens) (Q8NH61 whole entry): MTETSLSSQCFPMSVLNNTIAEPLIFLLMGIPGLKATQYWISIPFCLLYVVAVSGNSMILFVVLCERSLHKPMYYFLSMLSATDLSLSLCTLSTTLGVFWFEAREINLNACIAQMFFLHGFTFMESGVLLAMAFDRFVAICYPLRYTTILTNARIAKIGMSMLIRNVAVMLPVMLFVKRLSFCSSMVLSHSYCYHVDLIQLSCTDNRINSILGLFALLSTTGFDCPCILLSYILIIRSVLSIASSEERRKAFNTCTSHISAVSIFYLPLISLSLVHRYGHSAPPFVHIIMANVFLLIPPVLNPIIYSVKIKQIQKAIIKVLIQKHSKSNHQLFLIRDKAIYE
In short: as §1

OR51G1 (Homo sapiens) = OR51G1 (Homo sapiens) (UniProt Q8NGK1)
Sequence of OR51G1 (Homo sapiens) (Q8NGK1 whole entry): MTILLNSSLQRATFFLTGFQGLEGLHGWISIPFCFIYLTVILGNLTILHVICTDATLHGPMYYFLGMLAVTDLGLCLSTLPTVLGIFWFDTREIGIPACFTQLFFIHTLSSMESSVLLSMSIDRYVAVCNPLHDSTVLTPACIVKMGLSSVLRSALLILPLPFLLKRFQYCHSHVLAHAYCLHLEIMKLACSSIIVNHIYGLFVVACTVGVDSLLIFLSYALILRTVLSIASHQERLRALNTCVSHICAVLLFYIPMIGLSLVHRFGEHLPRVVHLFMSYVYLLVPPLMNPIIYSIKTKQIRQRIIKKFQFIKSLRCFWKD
In short: as §1

OR51G2 (Homo sapiens) = OR51G2 (Homo sapiens) (UniProt Q8NGK0)
Sequence of OR51G2 (Homo sapiens) (Q8NGK0 whole entry): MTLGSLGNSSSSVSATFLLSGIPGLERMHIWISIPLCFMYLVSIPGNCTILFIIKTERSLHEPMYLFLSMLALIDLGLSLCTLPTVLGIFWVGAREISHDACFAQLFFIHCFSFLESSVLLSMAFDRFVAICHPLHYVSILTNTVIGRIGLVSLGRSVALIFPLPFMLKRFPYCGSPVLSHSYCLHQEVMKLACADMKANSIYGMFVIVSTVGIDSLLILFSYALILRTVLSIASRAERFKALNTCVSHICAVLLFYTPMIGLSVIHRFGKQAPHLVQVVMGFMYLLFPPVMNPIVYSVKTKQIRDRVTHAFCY
In short: as §1

OR51I1 (Homo sapiens) = OR51I1 (Homo sapiens) (UniProt Q9H343)
Sequence of OR51I1 (Homo sapiens) (Q9H343 whole entry): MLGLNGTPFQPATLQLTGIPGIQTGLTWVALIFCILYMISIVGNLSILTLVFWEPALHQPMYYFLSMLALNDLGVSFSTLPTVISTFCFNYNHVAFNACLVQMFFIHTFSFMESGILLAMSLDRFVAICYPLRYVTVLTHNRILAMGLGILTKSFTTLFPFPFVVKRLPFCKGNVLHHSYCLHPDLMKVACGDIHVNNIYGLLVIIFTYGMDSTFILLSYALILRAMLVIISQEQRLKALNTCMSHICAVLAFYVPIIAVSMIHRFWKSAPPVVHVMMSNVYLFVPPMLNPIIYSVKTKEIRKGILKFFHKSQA
In short: as §1

OR51I2 (Homo sapiens) = OR51I2 (Homo sapiens) (UniProt Q9H344)
Sequence of OR51I2 (Homo sapiens) (Q9H344 whole entry): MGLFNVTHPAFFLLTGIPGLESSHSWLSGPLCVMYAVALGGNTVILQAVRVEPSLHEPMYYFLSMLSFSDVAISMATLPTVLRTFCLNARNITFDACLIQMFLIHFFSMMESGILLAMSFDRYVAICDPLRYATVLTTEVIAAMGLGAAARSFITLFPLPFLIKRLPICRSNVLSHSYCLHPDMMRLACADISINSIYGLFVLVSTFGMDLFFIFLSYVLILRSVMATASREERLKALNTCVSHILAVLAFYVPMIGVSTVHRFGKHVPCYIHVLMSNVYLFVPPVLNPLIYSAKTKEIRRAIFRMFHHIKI
In short: as §1

OR51J1 (Homo sapiens) = OR51J1 (Homo sapiens) (UniProt Q9H342)
Sequence of OR51J1 (Homo sapiens) (Q9H342 whole entry): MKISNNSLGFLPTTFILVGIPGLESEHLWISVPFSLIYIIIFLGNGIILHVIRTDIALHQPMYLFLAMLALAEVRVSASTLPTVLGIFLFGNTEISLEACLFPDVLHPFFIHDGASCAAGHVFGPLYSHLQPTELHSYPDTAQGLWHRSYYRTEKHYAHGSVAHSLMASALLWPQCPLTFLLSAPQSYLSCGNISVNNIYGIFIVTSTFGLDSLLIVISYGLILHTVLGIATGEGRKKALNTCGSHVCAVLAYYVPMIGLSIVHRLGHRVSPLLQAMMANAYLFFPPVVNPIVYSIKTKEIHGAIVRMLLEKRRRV
In short: as §1

OR51L1 (Homo sapiens) = target: T4, OR51L1 (Homo sapiens) (UniProt Q8NGJ5)
T4 sequence (whole entry): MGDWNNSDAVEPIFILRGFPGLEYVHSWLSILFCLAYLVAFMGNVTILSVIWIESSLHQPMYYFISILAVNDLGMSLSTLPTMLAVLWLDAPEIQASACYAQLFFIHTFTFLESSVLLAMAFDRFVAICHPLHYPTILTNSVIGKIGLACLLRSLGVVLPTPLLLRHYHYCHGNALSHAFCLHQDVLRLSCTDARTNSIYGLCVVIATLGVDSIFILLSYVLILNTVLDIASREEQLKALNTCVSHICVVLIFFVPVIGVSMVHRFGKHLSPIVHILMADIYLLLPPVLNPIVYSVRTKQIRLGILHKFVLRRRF
In short: as §1

OR51M1 (Homo sapiens) = OR51M1 (Homo sapiens) (UniProt Q9H341)
Sequence of OR51M1 (Homo sapiens) (Q9H341 whole entry): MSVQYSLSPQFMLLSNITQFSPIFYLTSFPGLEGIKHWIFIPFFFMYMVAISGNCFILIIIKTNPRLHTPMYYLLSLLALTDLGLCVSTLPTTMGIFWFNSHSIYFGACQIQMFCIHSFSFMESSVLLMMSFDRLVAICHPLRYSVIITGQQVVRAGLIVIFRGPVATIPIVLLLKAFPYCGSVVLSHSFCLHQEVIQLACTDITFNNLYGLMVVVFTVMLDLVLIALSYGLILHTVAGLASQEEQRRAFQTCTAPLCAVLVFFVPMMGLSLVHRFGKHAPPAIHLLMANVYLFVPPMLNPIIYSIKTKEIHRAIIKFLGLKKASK
In short: as §1

OR51F1 (Homo sapiens) = OR51F1 (Homo sapiens) (UniProt A6NGY5)
Sequence of OR51F1 (Homo sapiens) (A6NGY5 whole entry): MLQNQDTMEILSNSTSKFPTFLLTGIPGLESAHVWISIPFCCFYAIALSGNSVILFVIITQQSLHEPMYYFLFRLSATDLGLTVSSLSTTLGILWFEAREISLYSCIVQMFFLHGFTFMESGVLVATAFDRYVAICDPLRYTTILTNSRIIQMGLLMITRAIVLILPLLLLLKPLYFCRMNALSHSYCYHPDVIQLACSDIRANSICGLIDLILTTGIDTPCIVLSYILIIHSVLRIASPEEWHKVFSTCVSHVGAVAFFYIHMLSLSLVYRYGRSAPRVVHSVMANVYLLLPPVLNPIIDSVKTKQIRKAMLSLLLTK
In short: as §1

OR51H1 (Homo sapiens) = OR51H1 (Homo sapiens) (UniProt Q8NH63)
Sequence of OR51H1 (Homo sapiens) (Q8NH63 whole entry): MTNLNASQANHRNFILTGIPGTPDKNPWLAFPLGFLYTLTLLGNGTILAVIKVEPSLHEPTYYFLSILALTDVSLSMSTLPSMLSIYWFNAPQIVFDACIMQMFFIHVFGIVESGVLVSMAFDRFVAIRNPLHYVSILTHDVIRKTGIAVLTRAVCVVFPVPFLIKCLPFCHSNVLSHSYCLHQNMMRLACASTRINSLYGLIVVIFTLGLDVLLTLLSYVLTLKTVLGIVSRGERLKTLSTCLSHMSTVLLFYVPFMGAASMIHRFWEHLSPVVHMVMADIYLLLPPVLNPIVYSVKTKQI
In short: as §1

Measured: odorant receptor agonist call

COc1ccc(C=O)cc1
inactive: OR51B5 (Homo sapiens)

Cc1cccc(C)c1
inactive: OR51B5 (Homo sapiens)

C=CCOC(=O)Cc1ccccc1
active: OR51L1 (Homo sapiens)
inactive: OR51A4 (Homo sapiens) | OR51A7 (Homo sapiens) | OR51B2 (Homo sapiens) | OR51B4 (Homo sapiens) | OR51B5 (Homo sapiens) | OR51B6 (Homo sapiens) | OR51D1 (Homo sapiens) | OR51E1 (Homo sapiens) [1] | OR51E1 (Homo sapiens) [2] | OR51E2 (Homo sapiens) | OR51F2 (Homo sapiens) | OR51G1 (Homo sapiens) | OR51G2 (Homo sapiens) | OR51I1 (Homo sapiens) | OR51I2 (Homo sapiens) | OR51J1 (Homo sapiens) | OR51M1 (Homo sapiens)

Cc1c([N+](=O)[O-])c(C)c([N+](=O)[O-])c(C(C)(C)C)c1[N+](=O)[O-]
inactive: OR51A4 (Homo sapiens) | OR51A7 (Homo sapiens) | OR51B2 (Homo sapiens) | OR51B4 (Homo sapiens) | OR51B5 (Homo sapiens) | OR51B6 (Homo sapiens) | OR51D1 (Homo sapiens) | OR51E2 (Homo sapiens) | OR51F1 (Homo sapiens) | OR51F2 (Homo sapiens) | OR51G1 (Homo sapiens) | OR51G2 (Homo sapiens) | OR51H1 (Homo sapiens) | OR51I1 (Homo sapiens) | OR51I2 (Homo sapiens) | OR51J1 (Homo sapiens) | OR51L1 (Homo sapiens) | OR51M1 (Homo sapiens)

C=CCc1ccccc1
inactive: OR51E1 (Homo sapiens) [2] | OR51E2 (Homo sapiens) | OR51L1 (Homo sapiens)

CCC1CCC(=O)O1 (configuration not stated)
inactive: OR51E1 (Homo sapiens) [2] | OR51E2 (Homo sapiens) | OR51L1 (Homo sapiens)

O=c1cc(O)c2ccccc2o1
inactive: OR51E1 (Homo sapiens) [2] | OR51E2 (Homo sapiens) | OR51L1 (Homo sapiens)
